MCL1 BIM primary: inhibitors of human MCL1 binding to BIM-BH3 peptide | 0.68% of 320,000 active | inhibition, % at 10.9 µM | GST-MCL1 / FITC-Bim-BH3 fluorescence polarization | Q07820;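 active = inhibition above the mean inhibition of all tested compounds plus 3 SD, set per campaign, cut at about 40% in these data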;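 note: 0% = DMSO wells and 100% = unlabeled Bim-BH3 peptide control; higher means more loss of mP so more displacement of Bim peptide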
Target sequence (Q07820 whole entry, looked up): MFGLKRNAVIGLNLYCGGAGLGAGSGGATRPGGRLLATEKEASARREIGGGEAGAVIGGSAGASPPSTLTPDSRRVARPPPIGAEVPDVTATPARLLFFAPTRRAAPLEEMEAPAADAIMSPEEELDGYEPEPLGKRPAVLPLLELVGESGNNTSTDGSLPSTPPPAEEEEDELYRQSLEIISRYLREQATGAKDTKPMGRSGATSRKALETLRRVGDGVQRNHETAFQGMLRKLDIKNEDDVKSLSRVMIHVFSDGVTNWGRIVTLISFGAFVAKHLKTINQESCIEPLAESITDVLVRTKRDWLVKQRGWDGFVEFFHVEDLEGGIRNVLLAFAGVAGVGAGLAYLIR
Mcl1-Noxa inh: disrupts binding of human Mcl-1 to Noxa peptide; Q07820; TR-FRET Mcl-1/Noxa peptide binding, 2 h; inhibition, % at 21.7 µM; 1.5% of 220,000 active; AID 1022;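 active = compounds that cut the protein-peptide binding signal by more than 50% relative to plate controls in a single-dose test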;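 note: His-tagged Mcl-1 with rhodamine Noxa BH3 peptide and terbium anti-His antibody; 0% = Mcl-1 plus Noxa peptide wells and 100% = peptide-only wells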
DSG3 Ab inh: human desmoglein-3 autoantibody binding inhibition | P32926 | DSG3-coupled beads, scFv-anti-DSG3-GFP binding, flow cytometry; hits give low values | binding (percent of control), % at 10 µM | 0.48% of 310,000 active;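 active = binding more than 3 SD below its plate's average and above zero; inconclusive = below that plate limit but binding exactly zero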;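 note: hits lower antibody fragment binding to DSG3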
Bim-Mcl-1: human Bim-Mcl-1 interaction inhibition; Q07820; Bead-based flow cytometry, Bim peptide-Mcl-1 binding; inhibition, % at 10 µM; 0.1% of 190,000 active; AID 1009; in the data active = inhibition above about 40%;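 note: 0% = no compound tracer wells and 100% = peptide blocker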
Mcl1 Bid PPI: disrupts binding of human Mcl-1 to Bid peptide. TR-FRET Mcl-1/Bid-Dy647 peptide binding, 1536-well. 0.97% of 220,000 active. inhibition, % at 21.7 µM. Q07820;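 active = compounds that cut the binding signal by more than half at the single screening dose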;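 note: His-tagged Mcl-1 with europium anti-His antibody binding Bid BH3 peptide; 0% = Mcl-1 plus peptide wells and 100% = peptide-only wells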
T cell HTS: T cell immune modulators affecting CD8 T cell-vesicle binding. 2C CD8+ T cell-vesicle binding, flow cytometry; hits give low values. response (vesicle binding), % at 7 µM. 0.068% of 330,000 active. AID 2052;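 active = response, share of CD8 T cells binding vesicles, and their 90th percentile fluorescence all below set limits, cut at about 80% in these data, passing the limit was not always enough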;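 note: values below 100% mean blocked vesicle binding to the CD8+ T cells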
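Assay system – 2C mouse CD8+ T cells · Also added – QL9-loaded Drosophila micro-vesicles · Timing – Cell–vesicle co-incubation 1.5 h at 37 °C, staining 20 min on ice · Signal – flow cytometry of vesicle-bound cells · Measure – percent CD8+ FL2 mean versus row control · Controls – Peptide-free naked vesicles (low) and QL9 vesicles with 0.7% DMSO vehicle (high)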
Numbers without * were called inactive; i = inactive; ? = inconclusive; nt = no result given. Most compounds without a hit are left out; they make up all but 2.3% or so of the library.

SMILES	MCL1 BIM primary	Mcl1-Noxa inh	DSG3 Ab inh	Bim-Mcl-1	Mcl1 Bid PPI	T cell HTS
O=C(CN1C(=O)NC2(CCCC2)C1=O)OCc1cc(=O)n2cc(Br)ccc2n1	17.5	21.4	64.8*	nt	-42.4	85.8
O=C(Nc1nc(-c2ccco2)c(-c2ccco2)s1)C1CC(=O)N(c2ccc3c(c2)OCCO3)C1 (centres undefined)	11.5	74.6*	82.8	5.0	18.5	232.5
O=C(Nc1ccc(-c2nc3cc(Cl)ccc3c(=O)o2)cc1)c1ccco1	0.1	-20.2	100.7	-5.0	71.5*	358.9
Cc1cccc(NC(=O)CCC(=O)N2CCOCC2)n1	5.3	nt	101.7	nt	nt	281.8
COC(=O)[C@@]1(Cc2ccccc2)[C@H]2C(=O)N(Cc3ccccc3)C(=O)[C@H]2[C@H]2CN=C(SCC3CC3)N21	nt	nt	101.8	nt	nt	nt
Cc1cc(NC(=O)/C=C/c2ccccc2Cl)n(-c2nc3ccccc3[nH]2)n1	1.0	-18.6	97.5	0.0	66.1*	234.9
CC(C)(C)n1nnnc1C(c1cccnc1)N1CCN(C2CCCCC2)CC1 (centres undefined)	3.0	-10.1	84.7	-1.0	-10.4	407.7
Cc1ccc(-n2[nH]c(C)c(C=Nc3ccc(S(=O)(=O)Nc4nccs4)cc3)c2=O)cc1	7.8	9.5	nt	1.0	-65.5	220.5
c1ccc(CN(CCN2CCOCC2)Cc2ccccc2)cc1	nt	nt	121.7	nt	nt	nt
CC(C)(C)c1ccc(C(=O)NC(=S)NNC(=O)c2cccs2)cc1	14.5	-34.2	81.0*	-5.0	-45.1	496.2
CC(C)c1ccc(NS(=O)(=O)c2ccc(Cl)nc2)cc1	8.7	12.8	94.2	-2.0	54.7*	0.0
CC(C)(C)n1nnnc1C(c1cccnc1)N1CCN(c2cccc(C(F)(F)F)c2)CC1 (centres undefined)	7.1	30.6	110.5	11.0	58.0*	237.8
CCCC(C(=O)O)N1C(=O)/C(=C/c2cccn2C)SC1=S (centres undefined)	-113.6	52.0*	103.8	-2.0	1.2	i
O=C(CSc1ccc2nnc(-c3ccc(F)cc3)n2n1)NCc1ccco1	11.2	62.4*	109.0	-7.0	-17.4	651.6
COCCC(=O)N1CCC(Oc2ccc(C(=O)NCc3cccc(C)n3)cc2)CC1	3.1	nt	nt	nt	nt	0.0
Cc1cccn2c(=O)c3cc(C(=O)NCCc4ccccc4)c(=N)n(Cc4ccco4)c3nc12	7.5	nt	111.8	nt	nt	236.6
COc1ccc(/C=N/Nc2nonc2N)cc1OC	1.8	-0.4	107.2	-2.0	-12.0	221.5
O=C(CCCN1CCC(O)(c2ccc(Cl)cc2)CC1)c1ccc(F)cc1	8.7	17.8	53.1*	-3.0	0.7	619.5
COc1ccccc1NC(=O)COc1ccc2c(c1)OCO2	8.1	nt	nt	nt	nt	i
O=C1/C(=C/c2ccc(O)c(O)c2)Oc2cc(O)ccc21	0.3	74.5*	103.6	nt	-82.7	733.1
Cc1ccc(NC(=O)CCC(=O)c2cccs2)cc1	1.8	12.2	nt	-5.0	-9.9	312.0
Cn1cc(/C=N/NC(=O)c2cccc([N+](=O)[O-])c2)c2ccccc21	1.0	22.4	24.5*	-2.0	22.4	238.6
O=C(Cn1c(=O)cnc2ccccc21)NNC(=O)c1ccccc1Cl	9.9	nt	nt	nt	nt	532.9
O=c1/c(=C/c2ccccn2)sc2nc3ccccc3n12	27.3	43.7	110.8	0.0	46.9	333.3
COC(=O)c1ccc(C(=O)OC)c(NC(=O)COC(=O)c2ccccc2OC)c1	4.0	-103.7	-8.0*	2.0	6.3	442.5
SMILES	MCL1 BIM primary	Mcl1-Noxa inh	DSG3 Ab inh	Bim-Mcl-1	Mcl1 Bid PPI	T cell HTS
Cc1ccc(NC(=O)CCNS(=O)(=O)c2ccc3[nH]c(=O)oc3c2)cc1N(C)C	4.2	nt	nt	nt	nt	430.0
O=C(COC(=O)c1cnccn1)Nc1ccc2c(c1)OCO2	-4.3	62.2*	104.9	0.0	-1.0	484.9
NC(=O)c1ccccc1NC(=O)COc1ccc2c(c1)OCO2	5.1	nt	nt	nt	nt	450.2
CN1CCN(c2ccc(NC(=O)c3ccc4c(c3)OCCO4)cc2)CC1	9.6	13.5	90.2	-1.0	-8.3	341.2
O=C(O)CCCNc1cc(N2CCC3(CC2)OCCO3)c2noc3c2c1C(=O)c1ccccc1-3	90.4*	89.1*	nt	24.0	-15.6	494.0
Cc1ccc(Cn2c(=N)n(CC(O)COc3ccccc3)c3ccccc32)cc1 (centres undefined)	2.0	16.7	119.0	0.0	-5.5	601.3
CCOc1ccc(CN2CCN(S(=O)(=O)c3ccc(NC(C)=O)cc3)CC2)cc1OC	7.8	4.6	104.7	-3.0	51.7*	687.7
O=[N+]([O-])c1cccc(S(=O)(=O)Nc2nc3ccccc3nc2Nc2cccc(S(=O)(=O)N3CCCCC3)c2)c1	nt	73.4*	107.7	-8.0	98.8*	nt
C[C@@H]1CN([C@H](C)CO)C(=O)c2cccc(NS(=O)(=O)c3ccccc3)c2O[C@H]1CN(C)C	nt	nt	95.8	nt	nt	181.3
COc1cc(C(=O)NCc2ccc(C(=O)NCC(OC)OC)cc2)cc(OC)c1OC	-6.2	2.0	107.5	0.0	64.0*	398.5
CCC1Oc2ccc(C)cc2N(CC(=O)N(Cc2ccc(C)o2)C2CC(C)(C)NC(C)(C)C2)C1=O (centres undefined)	-1.7	13.2	nt	-1.0	-27.1	346.7
O=C(/C=C/c1ccc(-c2cccc([N+](=O)[O-])c2)o1)N1CCOCC1	4.0	-8.5	86.0*	nt	-26.0	153.9
COc1ccc(N2CCN(C(=O)CN(c3cccc(OC)c3)S(=O)(=O)c3ccccc3)CC2)cc1	8.0	nt	102.9	nt	nt	211.1
O=C(NC(=S)NNC(=O)c1cccs1)c1ccccc1	8.9	nt	nt	nt	nt	256.4
COc1ccc(C2(C(=O)Nc3ccc(C(=O)O)cc3)CCOCC2)cc1	-1.7	-4.8	95.0	0.0	59.1*	135.5
CCNc1nc(NCC)nc(N/N=C/c2ccc(OC)cc2)n1	4.3	-20.2	111.2	nt	-16.2	150.4
O=C1c2ccccc2C(=O)N1CN(C(=O)COc1ccc(Cl)cc1Cl)c1cccc(F)c1	-3.2	6.1	103.2	92.0*	-13.4	256.5
CN(CC(=O)Nc1ccc(N2CCOCC2)cc1)CC(=O)Nc1ccc(N2CCOCC2)cc1	-8.6	-15.9	101.2	nt	-101.9	147.0
Cc1[nH]c2ccccc2c1/C=N/Nc1ccc([N+](=O)[O-])cc1	-60.6	75.4*	nt	-20.0	-54.8	513.8
Cn1nnnc1SCC1=C(C(=O)O)N2C(=O)[C@@H](NC(=O)[C@H](O)c3ccccc3)[C@H]2SC1	10.6	51.2*	112.5	-4.0	-57.4	496.4
